Source: ChEMBL document CHEMBL1145773, “Design, synthesis, SAR, and molecular modeling studies of acylthiocarbamates: a novel series of potent non-nucleoside HIV-1 reverse transcriptase inhibitors structurally related to phenethylthiazolylthiourea derivatives” (J Med Chem, 2003)

Key:
MT4 = test: Selectivity index which is the ratio of CC50 and EC50 was determined; type: functional, Homo sapiens
Method in brief: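 MT-4 cells (1 × 10^4/well) were seeded with or without serial compound dilutions, then infected with HIV-1 IIIB at enough CCID50 for complete cytopathogenicity by day 4. Cultures were incubated at 37 °C and viability was read by MTT. […] Cytotoxicity was run in parallel on mock-infected cells, and SI = CC50/EC50. Data are means of three separate experiments.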

MT-4 (Homo sapiens) = test: Concentration required to reduce the viability of mock-infected MT-4 cells by 50% was determined by MTT method; settings: MT4
[1] = tested on: Human immunodeficiency virus 1; test: Anti HIV-1 activity of selected N-acylthiocarbamates against Y181C resistant mutant; type: functional, organism-based
Method in brief: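 Acutely infected MT-4 cells (1 × 10⁴ cells/well) incubated at 37 °C with serial compound dilutions (DMSO stock, diluted in medium) and Y181C mutant virus (NIH N119; titer 1.3 × 10⁶ CCID₅₀/mL) dosed to cause full cytopathogenicity by day 4. Viability read by MTT; EC₅₀ = concentration giving 50% protection from virus-induced cytopathogenicity.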

[2] = tested on: Human immunodeficiency virus 1; test: Concentration required to reduce the amount of p24 by 90% in HIV-1 infected C8166 cultures; type: functional, organism-based; settings: Human immunodeficiency virus 1, C8166
Method in brief: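 C8166 cells (1 × 10^4/well) were infected with wt HIV-1 in the presence of graded compound concentrations, with DMSO stocks diluted in culture medium. After incubation at 37 °C, p24 antigen was measured by immunoenzymatic kit. EC90 is the concentration lowering p24 by 90%.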

[3] = biological target: Human immunodeficiency virus type 1 reverse transcriptase (Human immunodeficiency virus 1, UniProt Q72547); test: Activity of selected HIV-1 N-acylthiocarbamates in enzyme assay against Virion-Associated reverse transcriptase
Method in brief: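 Virion-associated RT from stock virus disrupted with 0.5% NP-40. Incubation 60 min at 37 °C, then acid-insoluble radioactivity counted on glass fiber filters.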

Structure (SMILES) | SI (MT4) | CC50 (MT-4 (Homo sapiens)) | EC50 [1] | EC90 [2] | IC50 [3]
CC(=O)Oc1ccccc1C(=O)N(C(=S)OCCOc1ccccc1)c1ccccc1 | >21 | > 200 µM |  |  | 
O=C1c2ccccc2C(=O)N1CCOC(=S)N(C(=O)c1cccs1)c1cccc([N+](=O)[O-])c1 | 263 | 100 µM |  |  | 
O=C(/C=C/c1ccccc1)N(C(=S)OCCc1ccccc1)c1ccccc1 | 9 | 40.4 µM |  |  | 
O=C(c1ccco1)N(C(=S)OCc1ccccc1)c1ccccc1 | 1.9 |  |  |  | 
O=C(c1ccc(Cl)cc1)N(C(=S)OCCc1ccccc1)c1ccccc1 | 10.7 | 43 µM |  |  | 
O=C(c1ccco1)N(C(=S)OCCOc1ccccc1)c1ccccc1 | 9.7 | 82 µM |  |  | 
COc1cc(C(=O)N(C(=S)OCCOc2ccccc2)c2ccccc2)cc(OC)c1OC | >20.8 | > 200 µM |  |  | 
O=C(/C=C/c1ccccc1)N(C(=S)OCCOc1ccccc1)c1ccccc1 | 8.65 | 66.6 µM |  |  | 
O=C1c2ccccc2C(=O)N1CCOC(=S)N(C(=O)c1ccco1)c1ccc([N+](=O)[O-])cc1 | 2250 | 18 µM | 14 µM | 5 nM | 
O=C(c1ccccc1)N(C(=S)OCCOc1ccccc1)c1ccccc1 | 15.2 | 122 µM |  |  | 
O=C1c2ccccc2C(=O)N1CCOC(=S)N(C(=O)c1ccccc1)c1ccc(Br)cc1 | >5714 | > 200 µM |  |  | 
O=C(COc1ccccc1)N(C(=S)OCCOc1ccccc1)c1ccccc1 | 17.1 | 103 µM |  |  | 
O=C(c1cc(Cl)cc(Cl)c1)N(C(=S)OCCOc1ccccc1)c1ccccc1 | 4.8 | 43 µM |  |  | 
O=C1c2ccccc2C(=O)N1CCOC(=S)N(C(=O)c1cccs1)c1ccc(Cl)cc1 | >25000 | > 200 µM | 1 µM | 8 nM | 2500 nM
O=C1c2ccccc2C(=O)N1CCOC(=S)N(C(=O)c1cccs1)c1ccccc1Cl | 9 | > 100 µM |  |  | 
CCCOC(=O)N(C(=S)OC(C)COc1ccccc1)c1ccccc1 (stereo unspecified) | >1.5 | > 200 µM |  |  | 
O=C1c2ccccc2C(=O)N1CCOC(=S)N(C(=O)c1cccs1)c1ccc(F)cc1 | >1000 | > 100 µM |  |  | 
CC(COc1ccccc1)OC(=S)N(C(=O)c1ccccc1)c1ccccc1 (stereo unspecified) | >153.8 | > 200 µM |  |  | 
CC(COc1ccccc1)OC(=S)N(C(=O)c1cccs1)c1cccc(Cl)c1 (stereo unspecified) | >9 | > 100 µM |  |  | 
O=C1c2ccccc2C(=O)N1CCOC(=S)N(C(=O)c1cccs1)c1ccc(I)cc1 | 1800 | 18 µM |  |  | 

Structure (SMILES) | SI (MT4) | CC50 (MT-4 (Homo sapiens)) | EC50 [1] | EC90 [2] | IC50 [3]
CC(COc1ccccc1)OC(=S)N(C(=O)Oc1ccccc1)c1ccccc1 (stereo unspecified) |  | > 200 µM |  |  | 
CC(COc1ccccc1)OC(=S)N(C(=O)COc1ccccc1)c1ccccc1 (stereo unspecified) | 87.4 | 122 µM |  |  | 
Cc1ccc(C(=O)N(C(=S)OCCOc2ccccc2)c2ccccc2)cc1 | >20.2 | > 200 µM |  |  | 
COc1cccc(N(C(=O)c2cccs2)C(=S)OCCN2C(=O)c3ccccc3C2=O)c1 | >28 | > 100 µM |  |  | 
CCOc1ccc(N(C(=O)c2ccc(Cl)nc2)C(=S)OCCN2C(=O)c3ccccc3C2=O)cc1 | >200 |  |  |  | 
O=C1c2ccccc2C(=O)N1CCOC(=S)N(C(=O)c1ccc(Cl)cc1)c1ccc(Cl)cc1 | >4000 | > 100 µM | 11.6 µM | 20 nM | 
O=C1c2ccccc2C(=O)N1CCOC(=S)N(C(=O)c1ccccc1)c1ccc(Cl)cc1 | >2000 | > 200 µM | > 100 µM | 130 nM | 
O=C(c1ccc(Cl)c([N+](=O)[O-])c1)N(C(=S)OCCOc1ccccc1)c1ccccc1 | 10.5 | 80 µM |  |  | 
COc1ccccc1N(C(=O)c1cccs1)C(=S)OCCN1C(=O)c2ccccc2C1=O | >9 | > 100 µM |  |  | 
O=C(c1ccccc1)N(C(=S)OCCOc1ccccc1)c1ccc(F)cc1 | 17.6 | 70.7 µM |  |  | 
CCCCOC(=O)N(C(=S)OC(C)COc1ccccc1)c1ccccc1 (stereo unspecified) | >4 | > 200 µM |  |  | 
O=C1c2ccccc2C(=O)N1CCOC(=S)N(C(=O)c1ccccc1)c1ccccc1 | >500 | > 200 µM | > 100 µM | 800 nM | 
O=C(c1ccccc1)N(C(=S)OCCSc1ccccc1)c1ccccc1 |  | 44 µM |  |  | 
CC(COc1ccccc1)OC(=S)N(C(=O)c1cccc2ccccc12)c1ccccc1 (stereo unspecified) | >33.3 |  |  |  | 
O=C(c1cccs1)N(C(=S)OCCOc1ccccc1)c1ccccc1 | 14.5 | 125 µM |  |  | 
O=C1c2ccccc2C(=O)N1CCOC(=S)N(C(=O)c1cccs1)c1cccc(Cl)c1 | >17 | > 100 µM |  |  | 
CCc1ccc(N(C(=O)c2ccco2)C(=S)OCCN2C(=O)c3ccccc3C2=O)cc1 | >3333 | > 100 µM |  |  | 
O=C1c2ccccc2C(=O)N1CCOC(=S)N(C(=O)c1cccs1)c1cccc(F)c1 | >9 | > 100 µM |  |  | 
O=C1c2ccccc2C(=O)N1CCOC(=S)N(C(=O)c1cccs1)c1cccc(Br)c1 | 44 | 53 µM |  |  | 
CC(COc1ccccc1)OC(=S)N(C(=O)c1cccs1)c1ccc(Cl)cc1 (stereo unspecified) | >9 | > 100 µM |  |  | 

Structure (SMILES) | SI (MT4) | CC50 (MT-4 (Homo sapiens)) | EC50 [1] | EC90 [2] | IC50 [3]
Cc1ccc(N(C(=O)c2cccs2)C(=S)OCCN2C(=O)c3ccccc3C2=O)cc1 | >250 | > 100 µM |  |  | 
Cc1ccccc1N(C(=O)c1cccs1)C(=S)OCCN1C(=O)c2ccccc2C1=O | >9 | > 100 µM |  |  | 
CC(COc1ccccc1)OC(=S)N(C(=O)c1ccco1)c1ccccc1 (stereo unspecified) | 39.6 | 51.5 µM |  |  | 
O=C1c2ccccc2C(=O)N1CCOC(=S)N(C(=O)c1cccs1)c1ccc([N+](=O)[O-])cc1 | 16800 | 168 µM | 58 µM |  | 
O=C(c1ccco1)N(C(=S)OCCc1ccccc1)c1ccccc1 | 24 | 102 µM |  |  | 
CC(=O)c1cccc(N(C(=O)c2cccs2)C(=S)OCCN2C(=O)c3ccccc3C2=O)c1 | >17 | > 100 µM |  |  | 
O=C(c1ccccc1)N(C(=S)OCCOc1ccccc1)C1CCCCC1 |  | > 200 µM |  |  | 
CC(COc1ccccc1)OC(=S)N(C(=O)c1cccs1)c1ccc([N+](=O)[O-])cc1 (stereo unspecified) | 10.5 | 63 µM |  |  | 
Cc1cccc(N(C(=O)c2cccs2)C(=S)OCCN2C(=O)c3ccccc3C2=O)c1 | >10 | > 100 µM |  |  | 
CCc1ccccc1N(C(=O)c1cccs1)C(=S)OCCN1C(=O)c2ccccc2C1=O | >9 | > 100 µM |  |  | 
CC(COc1ccccc1)OC(=S)N(C(=O)c1cccc([N+](=O)[O-])c1)c1ccccc1 (stereo unspecified) | >55.5 | > 200 µM |  |  | 
CC(COc1ccccc1)OC(=S)N(C(=O)c1cccs1)c1ccccc1 (stereo unspecified) | >100 | > 200 µM |  |  | 
O=C1c2ccccc2C(=O)N1CCOC(=S)N(C(=O)c1cccs1)c1cccc(C(F)(F)F)c1 | >9 | > 100 µM |  |  | 
O=C(c1ccc(Cl)cc1Cl)N(C(=S)OCCOc1ccccc1)c1ccccc1 | 3.7 | 43 µM |  |  | 
O=C(c1ccccc1)N(C(=S)OCCc1ccccc1)c1ccccc1 | 22 | 91 µM |  |  | 
O=C(c1ccc(Cl)cc1)N(C(=S)OCCOc1ccccc1)c1ccccc1 | 12.9 | 133 µM |  |  | 
CCN(CC)c1ccc(N(C(=O)c2cccs2)C(=S)OCCN2C(=O)c3ccccc3C2=O)cc1 | 9 | > 100 µM |  |  | 
O=C(c1ccccc1)N(C(=S)OCc1ccco1)c1ccccc1 |  | 38.3 µM |  |  | 
